Series [1] concerns Rattus norvegicus. Kind of series: In vivo neuroprotective activity in iv dosed Sprague-Dawley rat transient middle cerebral artery occlusion model assessed as reduction of infarct size measured 24 hrs post reperfusion by TTC staining assay. In kind it is functional, organism-based. Summed up:
(§1)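 Male Sprague-Dawley rats, 7 weeks, 260–280 g, under 10% chloral hydrate ip. Right MCA occluded 60 min by tip-burned 4-0 nylon thread via common carotid, then reperfused. Saline or drug given iv at reperfusion, ethanol as cosolvent. Killed 24 h later; six 2 mm slices in 1% TTC in PBS, 37 °C, 30 min. Infarct area traced as % of total area; n = 12.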

Series [2] concerns Rattus norvegicus. Kind of series: Anti-ischemia activity in Sprague-Dawley rat transient middle cerebral artery occlusion model assessed as inhibition of cleaved caspase-3 protein expression in cerebral cortex at 1.5 to 6 mg/kg, iv measured 24 hrs post reperfusion by Western blot analysis relative to vehicle-treated control. The series is classed as functional, organism-based. In short, it runs like this: (§2)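 Rats underwent 60 min intraluminal right MCA occlusion under chloral hydrate, then reperfusion, with iv saline or drug (1.5, 3.0, 6.0 mg/kg) at reperfusion. At 24 h they were saline-perfused and cortex and hippocampus lysed in RIPA buffer. Protein was BCA-normalized, run on SDS-PAGE and blotted for Bcl-2, Bax, cleaved caspase-3 and β-actin with ECL detection; n = 4.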
In general terms: Immunoblotting shows a protein as a band on a membrane.

Series [3] in a line: Tmax in Sprague-Dawley rat cortex at 2 x 10^-5 mol/kg, iv by LC-MS analysis. The series is classed as ADME, organism-based. The note with it: 2e-05 mol/kg. Summed up: (§3)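 Male Sprague-Dawley rats (260-280 g, n = 4) given a single iv dose of 6 mg/kg. Blood was taken from the jugular vein into heparin tubes under ether, and plasma was spun out and stored at -70 °C. After saline perfusion, cortex was homogenized in 2 volumes of water. Samples were precipitated with acetonitrile with internal standard added and quantified by LC-MS against a weighted linear calibration.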

In series [4] the test system is Rattus norvegicus. The series is described as follows: In vivo neuroprotective activity in iv dosed Sprague-Dawley rat transient middle cerebral artery occlusion model assessed as suppression of neuronal loss in cerebral cortex measured 24 hrs post reperfusion by nissl staining assay. The series is classed as functional, organism-based. In short, it runs like this: (§4)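 After 60 min transient MCAO with iv treatment at reperfusion, rats were perfused at 24 h with PBS, then 4% buffered paraformaldehyde. Brains were paraffin-embedded and coronal sections stained with 0.5% cresyl fast violet (Nissl). Cortex and hippocampus were examined at 200×.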

Series [5] deals with Rattus norvegicus. Kind of series: In vivo neuroprotective activity in Sprague-Dawley rat transient middle cerebral artery occlusion model assessed as reduction of brain-water content at 1.5 to 6 mg/kg, iv measured 24 hrs post reperfusion. The series is classed as functional, organism-based. Summed up: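 Male SD rats (7 weeks, 260-280 g) had 60 min transient right MCA occlusion with a nylon filament, then reperfusion. Saline or drug (1.5, 3.0, 6.0 mg/kg) was injected iv at reperfusion. Animals without neurological deficit were replaced. At 24 h brains were oven-dried at 110 °C for 24 h, and water content was taken as (wet−dry)/wet; n = 12.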

The test system of series [6] is Rattus norvegicus. The series is described as follows: In vivo neuroprotective activity in Sprague-Dawley rat transient middle cerebral artery occlusion model assessed as suppression of neuronal loss in cerebral cortex at 1.5 to 6 mg/kg, iv measured 24 hrs post reperfusion by TUNEL assay. In kind it is functional, organism-based. In short, it runs like this:
(§5)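 Transient MCAO in rats (60 min occlusion), with iv treatment at 1.5, 3.0 or 6.0 mg/kg at reperfusion. At 24 h brains were perfusion-fixed in 4% paraformaldehyde and paraffin-embedded. Hippocampal or cortical sections were proteinase K-treated (20 µg/mL, 15 min, RT), given TdT reaction (37 °C, 1 h) and anti-digoxigenin-AP detection, and TUNEL-positive cells were examined at 200×.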

Series [7] deals with Rattus norvegicus. Kind of series: In vivo neuroprotective activity in iv dosed Sprague-Dawley rat transient middle cerebral artery occlusion model assessed as suppression of neuronal loss in hippocampus measured 24 hrs post reperfusion by nissl staining assay. In kind it is functional, organism-based. In short, it runs like this: as §4
Series [8] can be described thus: Terminal half life in Sprague-Dawley rat plasma at 2 x 10^-5 mol/kg, iv by LC-MS analysis. The series is classed as ADME, organism-based. The note with it: 2e-05 mol/kg, read-out: beta t1/2. Summed up: as §3
For series [9], the system named is Rattus norvegicus. The series is described as follows: Anti-ischemia activity in Sprague-Dawley rat transient middle cerebral artery occlusion model assessed as inhibition of cleaved caspase-3 protein expression in hippocampus at 1.5 to 6 mg/kg, iv measured 24 hrs post reperfusion by Western blot analysis relative to vehicle-treated control. In kind it is functional, organism-based. In short, it runs like this:
as §2

The next series has as its system PC-12. Kind of series: Neuroprotective activity in rat PC12 cells assessed as attenuation of oxygen-glucose deprivation-induced cellular damage at 10 uM by MTT assay relative to control. In kind it is functional. Summed up:
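PC12 cells were seeded at 5×10^3/well for 24 h. OGD insult was low-glucose medium plus 5 mM sodium dithionite for 24 h, given together with 10 µM compound. MTT (5 mg/mL) was added for 4 h and absorbance read at 570 nm. Viability was expressed as % of full-medium control; n = 3.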
A general note: Tetrazolium assays rely on reduction of a dye to a coloured formazan, in cell work by metabolically active cells.

Series [10] is described as follows: AUC in Sprague-Dawley rat cortex at 2 x 10^-5 mol/kg, iv by LC-MS analysis. In kind it is ADME, organism-based. The note with it: 2e-05 mol/kg. Summed up:
as §3

Series [11] in a line: Tmax in Sprague-Dawley rat plasma at 2 x 10^-5 mol/kg, iv by LC-MS analysis. In kind it is ADME, organism-based. The note with it: 2e-05 mol/kg. Summed up:
as §3

Series [12] has as its system Rattus norvegicus. The series is described as follows: Anti-ischemia activity in Sprague-Dawley rat transient middle cerebral artery occlusion model assessed as upregulation of Bcl-2 protein expression in hippocampus at 1.5 to 6 mg/kg, iv measured 24 hrs post reperfusion by Western blot analysis relative to vehicle-treated control. In kind it is functional, organism-based. Summed up:
as §2

For series [13], the system named is Rattus norvegicus. Kind of series: In vivo neuroprotective activity in Sprague-Dawley rat transient middle cerebral artery occlusion model assessed as suppression of neuronal loss in hippocampus at 1.5 to 6 mg/kg, iv measured 24 hrs post reperfusion by TUNEL assay. In kind it is functional, organism-based. Summed up: as §5
A short description of series [14]: Cmax in Sprague-Dawley rat cortex at 2 x 10^-5 mol/kg, iv measured at 2 mins by LC-MS analysis. The series is classed as ADME, organism-based. The note with it: 2e-05 mol/kg. In short, it runs like this:
as §3

The test system of another series is Plasma. The series is described as follows: Drug uptake in Sprague-Dawley rat plasma at 2 x 10^-5 mol/kg, iv measured at 60 mins by LC-MS analysis. The series is classed as ADME, organism-based. The note with it: in vivo, 1 h. Summed up: as §3
Series [15] concerns Rattus norvegicus. Kind of series: In vivo neuroprotective activity in Sprague-Dawley rat transient middle cerebral artery occlusion model assessed as reduction of infarct size at 6 mg/kg, iv measured 24 hrs post reperfusion by TTC staining assay relative to vehicle-treated control. In kind it is functional. Details: scale not given: the % may be the effect or the level left. Summed up: as §1

The next series relates to Cortex. Kind of series: Drug uptake in Sprague-Dawley rat cortex at 2 x 10^-5 mol/kg, iv measured at 60 mins by LC-MS analysis. The series is classed as ADME, organism-based. The note with it: in vivo, 1 h. In short, it runs like this: as §3
Series [16] in a line: Volume of distribution in Sprague-Dawley rat cortex at 2 x 10^-5 mol/kg, iv by LC-MS analysis. In kind it is ADME, organism-based. The note with it: 2e-05 mol/kg. Summed up: as §3
Series [17] can be described thus: Cmax in Sprague-Dawley rat plasma at 2 x 10^-5 mol/kg, iv measured at 2 mins by LC-MS analysis. In kind it is ADME, organism-based. The note with it: 2e-05 mol/kg. Summed up: as §3
A short description of series [18]: Volume of distribution in Sprague-Dawley rat plasma at 2 x 10^-5 mol/kg, iv by LC-MS analysis. The series is classed as ADME, organism-based. The note with it: 2e-05 mol/kg. Summed up: as §3
For series [19], the system named is Rattus norvegicus. The series is described as follows: In vivo neuroprotective activity in Sprague-Dawley rat transient middle cerebral artery occlusion model assessed as reduction of infarct size at 3 mg/kg, iv measured 24 hrs post reperfusion by TTC staining assay relative to vehicle-treated control. Also noted: scale not given: the % may be the effect or the level left. In kind it is functional. In short, it runs like this:
as §1

A short description of series [20]: Clearance in Sprague-Dawley rat plasma at 2 x 10^-5 mol/kg, iv by LC-MS analysis. In kind it is ADME, organism-based. The note with it: 2e-05 mol/kg. In short, it runs like this:
as §3

Active and inactive are the calls of the source. No cut-off for these calls is given here.

In the case of `COc1cc(O)cc2oc(=O)c(N3CCN(C)CC3)c(C)c12`, the Activity entry was “Dose-dependent effect” in the series with Rattus norvegicus [1]; “Dose-dependent effect” with Rattus norvegicus [4]; “Dose-dependent effect” with Rattus norvegicus [7]; 66% in the series on PC-12; 18.89% in the series with Rattus norvegicus [15]; 20.36% in the series on Rattus norvegicus [19]. Further, the inhibition result with Rattus norvegicus [2] and in the series on Rattus norvegicus [9] was “Active” in each case. For the same compound, the Tmax in series [3] and in series [11] was 2 min each time. The result in the series on Rattus norvegicus [5], in the series with Rattus norvegicus [6], in the series with Rattus norvegicus [12] and in the series with Rattus norvegicus [13] was Active. In series [8], the half-life worked out at 6.51 min. The AUC in [10] was 42.4 ng·h/mL. Also, the Cmax came to 122 ng/mL in [14] and 13300 ng/mL in [17]. In addition, the Drug uptake result in the series on Plasma and with Cortex was “Not Active” each time. The Vd in series [16] came to 12.3 L; in [18], 0.084 L. The compound also displayed a clearance in series [20] of 9 mL/min.

A word on the Tmax: it is the time from dosing to the highest level. In general, AUC refers to concentration integrated over time. A word on the Cmax: it is the peak of the concentration-time curve. The term Vd denotes a proportionality between amount in the body and measured concentration, not a real space. In general, clearance refers to a measure of how efficiently the substance is removed, as volume per time.
